{"source": "paper PMC4531836", "about": "(Molecular imaging and biology : MIB : the official …, 2015)", "assay_type_in_all_cases": "in vivo, human", "key": {"Radiation dosimetry": {"test": "Radiation dosimetry", "summary_of_the_method": "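Four patients were analysed. Organ VOIs were drawn on longitudinal PET scans. Time-activity data were integrated by fitted single- or double-exponential functions, or numerically with single-exponential extrapolation. Residence times were scaled from CT-derived patient organ masses to reference masses. Absorbed doses used the MIRD S-value schema in OLINDA/EXM. The bladder model assumed 1.5 h voiding, and lens dose was taken as the photon dose to brain.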"}, "[1]": {"test": "Safety / adverse events in patients with prostate cancer", "settings": "nine patients", "summary_of_the_method": "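Nine patients received about 320.6 MBq IV after 4–6 h fasting. Vital signs and ECG were recorded before dosing, with pulse oximetry during scanning. Within 2 weeks before and after, they had history, examination, CBC with differential, metabolic panel (BUN, creatinine, alkaline phosphatase, bilirubin, transaminases) and ECG. Follow-up visit or contact came within 30 days. Events were graded by NCI CTCAE.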"}, "prostate cancer": {"test_system": "prostate cancer", "test": "PET/CT tumor uptake", "summary_of_the_method": "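Sequential PET/CT ran from injection (PET1–PET4), with PET5 at 120 min. Tumour sites were foci at PET5 with uptake above surrounding soft tissue or blood pool. SUVmax was normalised to lean body mass for up to five hottest lesions per patient, using automatic VOIs at 50% activity threshold. Tumour-to-reference ratio was lesion SUVmax over SUVmean of liver, blood pool or muscle.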"}, "[2]": {"test": "PET biodistribution in patients", "settings": "visual", "summary_of_the_method": "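Patients fasted 4–6 h, then received about 320.6 MBq IV (specific activity 107.2 MBq/nmol). Mid-thigh-to-vertex 3D PET/CT with CT attenuation correction followed. Four sequential scans began at injection, at 1, 2, 4 and 4 min per bed. A fifth scan (4 min/bed) ran at 120 min. Two non-blinded nuclear-medicine readers reviewed images visually.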"}, "[3]": {"test": "Blood and plasma activity, plasma metabolites, urinary excretion", "summary_of_the_method": "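Prostate cancer patients received about 320.6 MBq by slow IV push. Venous blood was drawn from the contralateral arm after PET2, PET4 and PET5, and 0.5 ml aliquots of blood and plasma were well-counted. Urine voided after PET4 and PET5 (about 110 and 160 min) was counted. For metabolites, plasma was acetonitrile-precipitated, spiked with unlabelled reference, and run on C18 radio-HPLC in 10% acetonitrile/90% triethylammonium phosphate pH 3.2 at 2 ml/min.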"}}, "note": "“And” between values parts separate entries of the source, which are not always exact repeats. Equal values may be shown once. “Also recorded” adds a separate entry of the source.", "data": [{"smiles": "O=C(O)CCC(NC(=O)NC(CCCCNC(=O)c1ccc([18F])nc1)C(=O)O)C(=O)O", "note": "(stereo not drawn) [[^18F]DCFPyL, 2-(3-(1-carboxy-5-[(6-[^18F]fluoro-pyridine-3-carbonyl)-amino]-pentyl)-ureido)-pentanedioic acid]", "values": [{"measurement": "Absorbed dose", "setting": "Radiation dosimetry; Adrenals", "value": "3.11E-02", "unit": "mGy/MBq"}, {"measurement": "Res. time", "setting": "Radiation dosimetry; Adrenals", "value": "3.16E-04 (Bq-h)/Bq"}, {"measurement": "Res. time", "setting": "Radiation dosimetry; Bone marrow (spine)", "value": "5.52E-02 (Bq-h)/Bq"}, {"measurement": "Absorbed dose", "setting": "Radiation dosimetry; Brain", "value": "2.19E-03", "unit": "mGy/MBq"}, {"measurement": "Res. time", "setting": "Radiation dosimetry; Brain", "value": "4.74E-03 (Bq-h)/Bq"}, {"measurement": "Absorbed dose", "setting": "Radiation dosimetry; Breasts", "value": "4.57E-03", "unit": "mGy/MBq"}, {"measurement": "Res. time", "setting": "Radiation dosimetry; Gallbladder", "value": "1.18E-03 (Bq-h)/Bq"}, {"measurement": "Absorbed dose", "setting": "Radiation dosimetry; Gallbladder wall", "value": "1.44E-02", "unit": "mGy/MBq"}, {"measurement": "Res. time", "setting": "Radiation dosimetry; Heart", "value": "1.98E-02 (Bq-h)/Bq"}, {"measurement": "Absorbed dose", "setting": "Radiation dosimetry; Heart wall", "value": "1.29E-02", "unit": "mGy/MBq"}, {"measurement": "Res. time", "setting": "Radiation dosimetry; Heart wall", "value": "6.24E-03 (Bq-h)/Bq"}, {"measurement": "Absorbed dose", "setting": "Radiation dosimetry; Kidneys", "value": "0.0945 mGy/MBq and 9.45E-02 mGy/MBq"}, {"measurement": "Res. time", "setting": "Radiation dosimetry; Kidneys", "value": "2.17E-01 (Bq-h)/Bq"}, {"measurement": "Res. time", "setting": "Radiation dosimetry; LLI", "value": "4.06E-03 (Bq-h)/Bq"}, {"measurement": "Absorbed dose", "setting": "Radiation dosimetry; LLI wall", "value": "1.05E-02", "unit": "mGy/MBq"}, {"measurement": "Absorbed dose", "setting": "Radiation dosimetry; Lacrimal glands", "value": "3.50E-02", "unit": "mGy/MBq"}, {"measurement": "Res. time", "setting": "Radiation dosimetry; Lacrimal glands", "value": "3.86E-04 (Bq-h)/Bq"}, {"measurement": "Absorbed dose", "setting": "Radiation dosimetry; Lens", "value": "1.25E-03", "unit": "mGy/MBq"}, {"measurement": "Res. time", "setting": "Radiation dosimetry; Lens", "value": "4.32E-06 (Bq-h)/Bq"}, {"measurement": "Absorbed dose", "setting": "Radiation dosimetry; Liver", "value": "0.0380 mGy/MBq and 3.80E-02 mGy/MBq"}, {"measurement": "Res. time", "setting": "Radiation dosimetry; Liver", "value": "2.60E-01 (Bq-h)/Bq"}, {"measurement": "Absorbed dose", "setting": "Radiation dosimetry; Lungs", "value": "1.08E-02", "unit": "mGy/MBq"}, {"measurement": "Res. time", "setting": "Radiation dosimetry; Lungs", "value": "3.70E-02 (Bq-h)/Bq"}, {"measurement": "Absorbed dose", "setting": "Radiation dosimetry; Muscle", "value": "6.32E-03", "unit": "mGy/MBq"}, {"measurement": "Res. time", "setting": "Radiation dosimetry; Muscle", "value": "3.07E-01 (Bq-h)/Bq"}, {"measurement": "Absorbed dose", "setting": "Radiation dosimetry; Osteogenic cells", "value": "9.58E-03", "unit": "mGy/MBq"}, {"measurement": "Absorbed dose", "setting": "Radiation dosimetry; Ovaries (hypothetical, all-male cohort)", "value": "8.89E-03", "unit": "mGy/MBq"}, {"measurement": "Absorbed dose", "setting": "Radiation dosimetry; Pancreas", "value": "2.44E-02", "unit": "mGy/MBq"}, {"measurement": "Res. time", "setting": "Radiation dosimetry; Pancreas", "value": "3.05E-03 (Bq-h)/Bq"}, {"measurement": "Absorbed dose", "setting": "Radiation dosimetry; Parotid glands", "value": "2.68E-02", "unit": "mGy/MBq"}, {"measurement": "Res. time", "setting": "Radiation dosimetry; Parotid glands", "value": "1.19E-02 (Bq-h)/Bq"}, {"measurement": "Absorbed dose", "setting": "Radiation dosimetry; Red marrow", "value": "0.01 mGy/MBq and 1.04E-02 mGy/MBq"}, {"measurement": "Res. time", "setting": "Radiation dosimetry; Remainder of body", "value": "7.11E-01 (Bq-h)/Bq"}, {"measurement": "Absorbed dose", "setting": "Radiation dosimetry; Skin", "value": "4.05E-03", "unit": "mGy/MBq"}, {"measurement": "Absorbed dose", "setting": "Radiation dosimetry; Small intestine", "value": "9.13E-03", "unit": "mGy/MBq"}, {"measurement": "Absorbed dose", "setting": "Radiation dosimetry; Spleen", "value": "1.85E-02", "unit": "mGy/MBq"}, {"measurement": "Res. time", "setting": "Radiation dosimetry; Spleen", "value": "2.07E-02 (Bq-h)/Bq"}, {"measurement": "Res. time", "setting": "Radiation dosimetry; Stomach", "value": "1.07E-02 (Bq-h)/Bq"}, {"measurement": "Absorbed dose", "setting": "Radiation dosimetry; Stomach wall", "value": "1.16E-02", "unit": "mGy/MBq"}, {"measurement": "Absorbed dose", "setting": "Radiation dosimetry; Submandibular glands", "value": "0.0387 mGy/MBq and 3.87E-02 mGy/MBq"}, {"measurement": "Res. time", "setting": "Radiation dosimetry; Submandibular glands", "value": "6.95E-03 (Bq-h)/Bq"}, {"measurement": "Absorbed dose", "setting": "Radiation dosimetry; Testes", "value": "1.01E-02", "unit": "mGy/MBq"}, {"measurement": "Res. time", "setting": "Radiation dosimetry; Testes", "value": "1.76E-03 (Bq-h)/Bq"}, {"measurement": "Absorbed dose", "setting": "Radiation dosimetry; Thymus", "value": "5.56E-03", "unit": "mGy/MBq"}, {"measurement": "Absorbed dose", "setting": "Radiation dosimetry; Thyroid", "value": "8.56E-03", "unit": "mGy/MBq"}, {"measurement": "Res. time", "setting": "Radiation dosimetry; Thyroid", "value": "2.34E-04 (Bq-h)/Bq"}, {"measurement": "Res. time", "setting": "Radiation dosimetry; Total body", "value": "1.96E+00 (Bq-h)/Bq"}, {"measurement": "Res. time", "setting": "Radiation dosimetry; ULI", "value": "2.20E-02 (Bq-h)/Bq"}, {"measurement": "Absorbed dose", "setting": "Radiation dosimetry; ULI wall", "value": "1.67E-02", "unit": "mGy/MBq"}, {"measurement": "Res. time", "setting": "Radiation dosimetry; Urinary bladder contents", "value": "2.60E-01 (Bq-h)/Bq"}, {"measurement": "Absorbed dose", "setting": "Radiation dosimetry; Urinary bladder wall, voiding interval 1.5 h", "value": "0.0864 mGy/MBq and 8.64E-02 mGy/MBq"}, {"measurement": "Absorbed dose", "setting": "Radiation dosimetry; Uterus (hypothetical, all-male cohort)", "value": "1.15E-02", "unit": "mGy/MBq"}, {"measurement": "Effective dose", "setting": "Radiation dosimetry; four patients, OLINDA/EXM", "value": 0.0165, "unit": "mSv/MBq"}, {"measurement": "Radiation dose in the whole body and radiosensitive organs", "setting": "Radiation dosimetry; whole body, red marrow, gonads, breasts", "value": "≤ 0.01", "unit": "mGy/MBq"}, {"measurement": "Radiotracer-related adverse events with monitored heart rate or blood pressure", "setting": "[1]", "value": "no radiotracer-related adverse events"}, {"measurement": "Adverse events", "setting": "[1]; IV bolus average 320.6 MBq", "value": "No major radiotracer-specific adverse events; also recorded: safe to administer"}, {"measurement": "SUVmax, individual lesions", "setting": "prostate cancer; PET4 and PET5, approximately 1 and 2 h post-radiotracer injection", "value": "greater than 100"}, {"measurement": "SUVmax, highest uptake at a site of primary disease", "setting": "prostate cancer; PET5 (120 min post-injection)", "value": 71.6}, {"measurement": "SUVmax, most avid bone lesions", "setting": "prostate cancer; PET5 (120 min post-injection)", "value": 102.0}, {"measurement": "SUVmax, most avid lymph node lesion", "setting": "prostate cancer; PET5 (120 min post-injection)", "value": 100.3}, {"measurement": "SUVmax in putative sites of prostate cancer (highest, some lesions)", "setting": "prostate cancer; SUVmax normalized to lean body mass", "value": "> 100"}, {"measurement": "Radiotracer uptake in the brain", "setting": "[2]", "value": "No radiotracer uptake"}, {"measurement": "Red cell binding", "setting": "[3]; 86 and 137 min post-injection", "value": "non-detectable"}, {"measurement": "Red cell binding", "setting": "[3]; 20 min post-injection", "value": "negligible"}, {"measurement": "Average urinary excretion of the radiotracer", "setting": "[3]; by 2 h post-injection", "value": 11, "unit": "%"}, {"measurement": "Urinary excretion of the radiotracer, range", "setting": "[3]; by 2 h post-injection", "value": "6–15%"}, {"measurement": "Average urinary excretion of the radiotracer", "setting": "[3]; by 3 h post-injection", "value": 16, "unit": "%"}, {"measurement": "Urinary excretion of the radiotracer, range", "setting": "[3]; by 3 h post-injection", "value": "8–21%"}, {"measurement": "Radiotracer metabolites in plasma (radio-HPLC)", "setting": "[3]; three patients, up to 173 min post-injection", "value": "all plasma activities were in the form of unmetabolized radioligand; also recorded: no metabolism"}]}]}
